In ChEMBL document CHEMBL2062386, “Discovery of LFF571: an investigational agent for Clostridium difficile infection” (J Med Chem, 2012):
In brackets after ≈: the same amount, converted by molar mass. Activity calls are given as the source filed them. The calls are words filed in the database; no cut-off is given here.

Assays:
[1] = Antibacterial activity against Clostridium difficile ATCC 43255 by broth microdilution method; assay type: functional; conditions: Clostridioides difficile
How it was run: (§1)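 Broth microdilution MICs were run per CLSI M07-A8 (2009). The strain panel included C. difficile ATCC 43255, E. faecalis ATCC 29212 and S. pyogenes ATCC BAA-595.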

[2] = Binding affinity to Escherichia coli GDPNP-labelled EF-Tu by surface plasmon resonance analysis
Escherichia coli [3] = experiment: Inhibition of protein synthesis in Escherichia coli S30 extract at 2 uM after 75 mins by luciferase based luminescence assay relative to GE2270A; assay type: functional
Staphylococcus aureus [4] = experiment: Antibacterial activity against Staphylococcus aureus A4.018 by broth microdilution method; assay type: functional
Streptococcus pyogenes = experiment: Antibacterial activity against Streptococcus pyogenes ATCC BAA-595 by broth microdilution method; assay type: functional; how it was run: as §1
Enterococcus faecium = experiment: Antibacterial activity against Enterococcus faecium 7130724 by broth microdilution method; assay type: functional
Escherichia coli [5] = experiment: Inhibition of protein synthesis in Escherichia coli S30 extract after 75 mins by luciferase based luminescence assay relative to GE2270A; assay type: functional, organism-based
Enterococcus faecalis [6] = experiment: Antibacterial activity against Enterococcus faecalis ATCC 29212 by broth microdilution method; assay type: functional; how it was run: as §1
[7] = Antibacterial activity against Clostridium difficile ATCC 43255 infected in golden syrian hamster assessed as survival rate at 2 mg/kg, po qd administered days 1 to 5 measured on days 6 to 21; assay type: functional; conditions: Clostridioides difficile
How it was run: (§2)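 Golden Syrian hamsters got clindamycin 10 mg/kg sc on day −1. On day 0 they were gavaged with ~7.5 × 10^6 CFU C. difficile ATCC 43255 (0.75 mL). From 24 h post-infection they were dosed orally once daily for up to 5 days (8/dose), in a NaOH/PEG-400/2.5% Cremophor EL solution diluted in pH 7.4 PBS. Vehicle controls were included, and animals were observed twice daily through day 21.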

[8] = Drug level in Clostridium difficile infected golden syrian hamster cecum at 20 mg/kg, po qd administered for 5 days measured at 1 hr post dose; assay type: ADME, organism-based, Mesocricetus auratus, Caecum; set-up: dose 20 mg/kg, route oral; conditions: read-out: Drug uptake
How it was run: (§3)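 C. difficile-infected hamsters received 20 mg/kg orally (0.6 mL at 3.3 mg/mL) once daily for 5 days. At 1 and 3 h after the fifth dose, 3 animals per time point were sampled: plasma (K2-EDTA, cardiac puncture) and cecal contents. Cecal contents were homogenized in PBS/25% acetonitrile (final 1:25 dilution). Samples were protein-precipitated with acetonitrile containing glyburide internal standard.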

[9] = Plasma concentration in Clostridium difficile infected golden syrian hamster at 20 mg/kg, po qd administered for 5 days measured at 1 hr post dose; assay type: ADME, organism-based, Mesocricetus auratus; set-up: dose 20 mg/kg, route oral; how it was run: as §3
Enterococcus faecalis [10] = experiment: Antibacterial activity against Enterococcus faecalis NB04025 infected in CD1 mouse assessed as mouse survival up to 5 days; assay type: functional; conditions: NB04025, 120 h
How it was run: (§4)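 Female CD1 mice (21–25 g) were infected ip with 1 × 10^8 CFU/mouse, 10–100× the minimal lethal dose. E. faecalis NB04025 was given in 50% rat fecal extract and S. aureus ATCC 49951 in 0.9% NaCl. Compound was given by iv tail-vein bolus at 1 and 5 h post-inoculation, at several dose levels (6 mice/group). ED50 with 95% CI was derived by probit analysis of day-5 survival.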

[11] = Oral bioavailability in Sprague-Dawley rat; assay type: ADME, organism-based; conditions: in vivo
How it was run: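 Male Sprague–Dawley rats (220–270 g, N = 2 or 3) were used, including iv dosing. Rats were fasted overnight and for 8 h post-dose. Plasma (K2-EDTA) was protein-precipitated with acetonitrile containing glyburide internal standard and analysed by LC–MS/MS (C18, formic acid water/acetonitrile gradient).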

[12] = Antibacterial activity against Clostridium difficile ATCC 43255 infected in golden syrian hamster assessed as survival rate at 0.2 mg/kg, po qd administered days 1 to 5 measured on days 6 to 21; assay type: functional; conditions: Clostridioides difficile; how it was run: as §2
Staphylococcus aureus [13] = experiment: Antibacterial activity against Staphylococcus aureus ATCC 49951 infected in CD1 mouse assessed as mouse survival up to 5 days; assay type: functional; conditions: ATCC 49951, 120 h; how it was run: as §4
[14] = Drug level in Clostridium difficile infected golden syrian hamster cecum at 20 mg/kg, po qd administered for 5 days measured at 3 hrs post dose; assay type: ADME, organism-based, Mesocricetus auratus, Caecum; set-up: dose 20 mg/kg, route oral; conditions: read-out: Drug uptake; how it was run: as §3
[15] = Antibacterial activity against Clostridium difficile ATCC 43255 infected in golden syrian hamster assessed as survival rate at 20 mg/kg, po qd administered days 1 to 5 measured on days 6 to 21; assay type: functional; conditions: Clostridioides difficile; how it was run: as §2
[16] = Plasma concentration in Clostridium difficile infected golden syrian hamster at 20 mg/kg, po qd administered for 5 days measured at 3 hrs post dose; assay type: ADME, organism-based, Mesocricetus auratus; set-up: dose 20 mg/kg, route oral; how it was run: as §3
[17] = test system: Clostridium difficile ATCC 43255; experiment: Antibacterial activity against Clostridium difficile ATCC 43255 infected in golden syrian hamster assessed as decrease in toxin level in cecum after 21 days by ELISA; assay type: functional; conditions: Caecum
How it was run: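 In the clindamycin-pretreated, C. difficile-infected hamster model, oral compound was given once daily on days 1–5. Surviving animals were euthanized at study end (day 21). Cecal homogenates were assayed for C. difficile toxins A and B by Tox A/B II ELISA per kit directions.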

[18] = test system: Clostridium difficile ATCC 43255; experiment: Antibacterial activity against Clostridium difficile ATCC 43255 infected in po dosed golden syrian hamster assessed as survival rate administered qd for days 1 to 5 measured on after 6 to 21 days; assay type: functional, organism-based; how it was run: as §2

Row | SMILES | MIC [1] | Kd [2] | inhibition at 2 µM (Escherichia coli [3]) | MIC (Staphylococcus aureus [4]) | MIC (Streptococcus pyogenes) | MIC (Enterococcus faecium) | MIC (Enterococcus faecalis [6]) | survival at 2 mg/kg [7] | concentration at 1 h [8] | ED50 (Enterococcus faecalis [10]) | survival at 0.2 mg/kg [12] | ED50 (Staphylococcus aureus [13]) | concentration at 3 h [14] | survival at 20 mg/kg [15] | Activity [17] | also measured
1 | CNC(=O)C[C@@H]1NC(=O)c2csc(n2)-c2ccc(-c3nc(C4=N[C@H](C(=O)N5CCC[C@H]5C(N)=O)CO4)cs3)nc2-c2csc(n2)-c2csc(n2)[C@H]([C@@H](O)c2ccccc2)NC(=O)CNC(=O)c2nc(sc2COC)[C@H](C(C)C)NC(=O)c2nc1sc2C | 0.015 µg/mL (≈ 0.0116 µM) | 3 nM | 30% | 0.25 µg/mL (≈ 0.194 µM) | 1 µg/mL (≈ 0.775 µM) | 0.25 µg/mL (≈ 0.194 µM) | 0.5 µg/mL (≈ 0.387 µM) | – | – | – | – | – | – | – | – | IC50 (Escherichia coli [5]): 2000 nM
2 | CNC(=O)C[C@@H]1NC(=O)c2csc(n2)-c2ccc(-c3nc(N(CCCCC(=O)O)C(=O)O[C@H]4CC[C@H](C(=O)O)CC4)cs3)nc2-c2csc(n2)-c2csc(n2)[C@H]([C@@H](O)c2ccccc2)NC(=O)CNC(=O)c2nc(sc2COC)[C@H](C(C)C)NC(=O)c2nc1sc2C [LFF-571] | 0.03 µg/mL (≈ 0.022 µM) | 6 nM | 67% | 0.125 µg/mL (≈ 0.0915 µM) | 1 µg/mL (≈ 0.732 µM) | < 0.06 µg/mL | < 0.06 µg/mL | 100% | 61 µM | 2.2 mg/kg | 0% | 6.9 mg/kg | 208 µM | 100% | Active | concentration at 1 h ([9]; golden Syrian, plasma): 0.0448 µM; bioavailability [11]: < 0.1%; concentration at 3 h ([16]; golden Syrian, plasma): 0.0052 µM
3 | CNC(=O)C[C@@H]1NC(=O)c2csc(n2)-c2ccc(-c3nc(NC(=O)[C@H]4CC[C@H](C(=O)O)CC4)cs3)nc2-c2csc(n2)-c2csc(n2)[C@H]([C@@H](O)c2ccccc2)NC(=O)CNC(=O)c2nc(sc2COC)[C@H](C(C)C)NC(=O)c2nc1sc2C | 0.06 µg/mL (≈ 0.048 µM) | 43 nM | 30% | 0.125 µg/mL (≈ 0.1 µM) | 4 µg/mL (≈ 3.2 µM) | 0.06 µg/mL (≈ 0.048 µM) | 0.06 µg/mL (≈ 0.048 µM) | 62.5% | 18 µM | 0.6 mg/kg | 0% | 5.2 mg/kg | 39 µM | 100% | Active | Cp ([9]; in vivo, 1 h, BLD = below limit of detection): BLD; Survival [18]: Dose-dependent effect; Cp ([16]; in vivo, 3 h, BLD = below limit of detection): BLD
